Data set [1] concerns SH-SY5Y. The data set is described as follows: Anti-tumor activity against human SH-SY5Y cells xenografted in NSG mouse assessed as reduction in tumor volume at 10 mg/kg, ip measured for 5 to 10 days. The format is functional, organism-based. Conditions: time 5-10 day. Put shortly: (§1)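 NSG mice, 6–8 weeks, injected subcutaneously in right flank with ES2 (250,000) or SH-SY5Y/BE(2)C (1 million) cells in cold matrigel/serum-free RPMI 1:1. Once palpable, 10 mg/kg IP M–F vs vehicle; volume (length × width2)[…]; BE(2)C and ES2 monitored alternate days; endpoint 2000 mm3; % change in volume, t-test.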

Data set [2] concerns Mus musculus. The data set is described as follows: Anti-tumor activity against tumor cells in TH-MYCN +/+ neuroblastoma 129x1/SvJ.Tg (TH-MYCN)41Waw/Nci mouse model assessed as reduction in tumor volume administered intraperitoneally measured on day 7 by ultrasound imaging analysis. Type of data set: functional, organism-based. Conditions: route ip, time 7.0 day, DDE = dose-dependent effect. Put shortly: (§2)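 Homozygous TH-MYCN+/+ mice (129×1/SvJ background, genotyped) with spontaneous neuroblastoma dosed IP, vehicle n = 7, 10 mg/kg n = 8, six treatments; a 100 mg/kg group got three. Tumor burden by abdominal ultrasound under 1–3% isoflurane; tumors excised and weighed at end; groups compared by t-test.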

Data set [3] can be described thus: Toxicity in NSG mouse xenografted with human ES2 cells assessed as body weight change at 10 mg/kg, ip measured upto 30 days. The format is organism-based. Conditions: in vivo, 720 h, time < 30 day. (In general: Xenograft models place foreign cells or tissue in a host animal.)
Data set [4] relates to BE(2)-C. The data set is described as follows: Anti-tumor activity against human BE2C cells xenografted in NSG mouse assessed as reduction in tumor volume at 10 mg/kg, ip measured for 5 to 8 days. As to conditions: time 5-8 day. Type of data set: functional, organism-based. The method, boiled down: as §1
Data set [5] has as its target T1, Vitamin D3 receptor (Homo sapiens) (UniProt P11473).
T1 sequence (whole entry): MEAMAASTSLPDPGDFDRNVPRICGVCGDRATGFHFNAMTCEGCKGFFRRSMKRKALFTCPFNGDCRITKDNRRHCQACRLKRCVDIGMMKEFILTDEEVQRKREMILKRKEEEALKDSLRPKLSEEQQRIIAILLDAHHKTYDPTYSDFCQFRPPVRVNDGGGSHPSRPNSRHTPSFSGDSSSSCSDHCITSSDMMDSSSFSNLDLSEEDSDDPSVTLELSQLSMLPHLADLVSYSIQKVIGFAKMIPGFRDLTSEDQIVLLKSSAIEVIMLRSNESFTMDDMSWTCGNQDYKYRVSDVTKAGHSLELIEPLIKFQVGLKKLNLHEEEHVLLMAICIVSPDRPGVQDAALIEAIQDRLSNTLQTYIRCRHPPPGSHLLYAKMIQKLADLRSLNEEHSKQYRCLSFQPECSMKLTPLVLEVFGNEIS
The data set is described as follows: Antagonist activity at VDR in human BE2C cells assessed as reduction in MYCN expression at 1 uM incubated for 24 hrs by western blot analysis relative to control. The format is cell-based. As to conditions: filed as antagonist. The method, boiled down: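 BE(2)-C cells given 1 μM for 24 h; immunoblot with β-actin or α-tubulin loading control; normalized densitometry.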
Background: A western blot detects proteins with antibodies after separation by electrophoresis.

The nature of data set [6]: Toxicity in TH-MYCN +/+ transgenic neuroblastoma 129x1/SvJ.Tg (TH-MYCN)41Waw/Nci mouse model assessed as effect on CD4+ cells population at 10 mg/kg, ip qd by flow cytometry. Type of data set: organism-based. Conditions: in vivo. Put shortly: (§3)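 Immune cells isolated from TH-MYCN tumor-bearing mice treated with vehicle or compound; CD45+, CD4+, CD8+, macrophage, patrolling monocyte/DC and CD11b+ populations quantified by flow cytometry with characterized markers.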
For orientation: In flow cytometry, cells or beads pass a laser one at a time.

Data set [7] has as its system SK-N-AS. The data set is described as follows: Cytotoxicity against human SK-N-AS cells assessed as reduction in cell viability incubated for 48 hrs by MTS assay. Type of data set: functional, cell-based. Conditions: dose 0.1-10 µM, DDE = dose-dependent effect. The method, boiled down: (§4)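 Neuroblastoma lines seeded 5,000 cells/well, attached overnight, treated 48 h in complete medium (DMSO ≤0.2%); MTS reagent 1:10 in fresh RPMI 2–4 h, absorbance 490 nm.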

Data set [8] has as its system SK-OV-3. The data set is described as follows: Anti-tumor activity against human SK-OV-3 cells xenografted in nude mouse assessed as reduction in tumor growth at 10 mg/kg, ip measured for 1 to 39 days. As to conditions: time 1-39 day.
The test system of data set [9] is SH-EP1. The data set is described as follows: Cytotoxicity against human SH-EP1 cells assessed as reduction in cell viability incubated for 48 hrs by MTS assay. Conditions: dose 0.1-10 µM, DDE = dose-dependent effect. Type of data set: functional, cell-based. Put shortly: as §4
Data set [10] relates to Kelly. The data set is described as follows: Cytotoxicity against human Kelly cells assessed as reduction in cell viability incubated for 48 hrs by MTS assay. The format is functional, cell-based. Conditions: dose 0.1-10 µM, DDE = dose-dependent effect. Put shortly:
as §4

For data set [11], the system named is LA-N-5. The data set is described as follows: Cytotoxicity against human LA-N-5 cells assessed as reduction in cell viability incubated for 48 hrs by MTS assay. Type of data set: functional, cell-based. Conditions: dose 0.1-10 µM, DDE = dose-dependent effect. The method, boiled down:
as §4

In data set [12] the target is T1, Vitamin D3 receptor (Homo sapiens). The data set is described as follows: Antagonist activity at VDR in human 2008 cells assessed as suppression of importin-4 expression at 250 nM incubated for 12 to 18 hrs by western blot analysis relative to control. Type of data set: cell-based. As to conditions: filed as antagonist, time 12-18 hrs. Put shortly:
(§5)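 2008 ovarian cancer cells exposed 250 nM, 18 h; immunoblot with loading control (GAPDH for RXR-α, α-tubulin for Importin-4); band densitometry normalized to loading control.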

Data set [13] relates to Mus musculus. The data set is described as follows: Anti-tumor activity against TH-MYCN +/+ transgenic neuroblastoma 129x1/SvJ.Tg (TH-MYCN)41Waw/Nci mouse model assessed as reduction in tumor growth at 10 mg/kg, ip measured upto 7 days by ultrasound imaging analysis. The format is functional, organism-based. Conditions: time <= 7.0 day. Put shortly:
as §2

Data set [14] in a line: Toxicity in TH-MYCN +/+ transgenic neuroblastoma 129x1/SvJ.Tg (TH-MYCN)41Waw/Nci mouse model assessed as effect on patrolling monocytes/DC+ cells population at 10 mg/kg, ip qd by flow cytometry. The format is organism-based. Conditions: in vivo. The method, boiled down: as §3
In data set [15] the target is T1, Vitamin D3 receptor (Homo sapiens). The data set is described as follows: Antagonist activity at VDR LBD (unknown origin) using Alexa Fluor 647-labeled SRC2-3 as substrate incubated for 2 hrs in presence of calcitriol by fluorescence polarization assay. As to conditions: filed as antagonist. Put shortly:
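VDR-LBD (0.1 μM) with Alexa Fluor 647-labelled SRC2-3 (17.5 nM) and 10 nM 1,25(OH)2D3 in 25 mM PIPES, 50 mM NaCl, 0.01% NP-40, pH 6.75. Compounds were serially diluted 1:2 from 10 mM DMSO stocks and incubated 2 h. Polarization was read at 635/685 nm. Three independent experiments in quadruplicate; IC50 by variable-slope nonlinear regression.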

The target is the same in data set [16]. The data set is described as follows: Antagonist activity at VDR in human 2008 cells assessed as suppression of RXR-alpha expression at 250 nM incubated for 18 hrs by western blot analysis relative to control. The format is cell-based. As to conditions: filed as antagonist. Put shortly: as §5
Data set [17] has the same target. The data set is described as follows: Antagonist activity at VDR LBD (unknown origin) transfected in HEK-293T cells assessed as inhibition of 1,25(OH)2D3-induced receptor transactivation incubated for 16 hrs by Bright-Glo luciferase assay. The format is cell-based. As to conditions: filed as antagonist. The method, boiled down:
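HEK293T on matrigel, lipid-transfected with VDR-CMV plasmid and CYP24A1-luciferase reporter; after 16 h, replated at 15,000 cells/well, compound added 4 h later together with 10 nM 1,25(OH)2D3; 16 h at 37 °C, 5% CO2; luminescence read. At least two independent experiments in quadruplicate; nonlinear regression, variable slope.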

Data set [18] can be described thus: Toxicity in TH-MYCN +/+ transgenic neuroblastoma 129x1/SvJ.Tg (TH-MYCN)41Waw/Nci mouse model assessed as effect on CD8+ cells population at 10 mg/kg, ip qd by flow cytometry. The format is organism-based. As to conditions: in vivo. Put shortly:
as §3

Data set [19] is described as follows: Toxicity in TH-MYCN +/+ transgenic neuroblastoma 129x1/SvJ.Tg (TH-MYCN)41Waw/Nci mouse model assessed as effect on macrophage population at 10 mg/kg, ip qd by flow cytometry. The format is organism-based. Conditions: in vivo. The method, boiled down:
as §3

Data set [20] can be described thus: Anti-tumor activity against human SK-OV-3 cells xenografted in nude mouse assessed as animal survival at 10 mg/kg, ip measured upto 36 days. As to conditions: SK-OV-3, 864 h.
Data set [21] deals with BE(2)-C. The data set is described as follows: Cytotoxicity against human BE2C cells assessed as reduction in cell viability incubated for 48 hrs by MTS assay. The format is functional, cell-based. As to conditions: dose 0.1-10 µM, DDE = dose-dependent effect. The method, boiled down:
as §4

Active and inactive are the calls of the source. The rule behind the calls is not given here.

Regarding `CC(C)CCC[C@@H](C)[C@H]1CC[C@@H]2[C@]1(C)CCC1[C@]23C=C[C@]2(C[C@@H](OC(=O)CBr)CC[C@]12C)n1c(=O)n(C)c(=O)n13` (stereo partly specified), the outcome in [1], in data set [4], in [8] and in [13] was Active. Besides, the Activity entry is “Dde” in data set [2]; “Non-Toxic” in data set [3]; “Non-Toxic” in [6]; “Dde” in data set [7]; “Dde” in data set [9]; “Dde” in data set [10]. Besides, the Activity entry is “Dde” in [11]; “Non-Toxic” in [14]; 2.9 µM in [15]; 20.8 µM in [17]; “Non-Toxic” in [18]; “Non-Toxic” in [19]. The Activity entry in [21] was “Dde”. Also, the values for the fold change (FC) in [5], in data set [12] and in data set [16] were 0.68, 0.82 and 0.29, respectively. For the same compound, the survival at 10 mg/kg in data set [20] was determined as 100%.

These data come from ChEMBL document CHEMBL5154854, “Identification of a Vitamin-D Receptor Antagonist, MeTC7, which Inhibits the Growth of Xenograft and Transgenic Tumors In Vivo” (J Med Chem, 2022).
